Consider five compounds from ChEMBL document CHEMBL1148329, “Synthesis and structure-activity studies on N-[5-(1H-imidazol-4-yl)-5,6,7,8-tetrahydro-1-naphthalenyl]methanesulfonamide, an imidazole-containing alpha(1A)-adrenoceptor agonist” (J Med Chem, 2004).

Test [1] has as its target T1, Alpha-2A adrenergic receptor (Homo sapiens, UniProt P08913).
T1 sequence (P08913 whole entry): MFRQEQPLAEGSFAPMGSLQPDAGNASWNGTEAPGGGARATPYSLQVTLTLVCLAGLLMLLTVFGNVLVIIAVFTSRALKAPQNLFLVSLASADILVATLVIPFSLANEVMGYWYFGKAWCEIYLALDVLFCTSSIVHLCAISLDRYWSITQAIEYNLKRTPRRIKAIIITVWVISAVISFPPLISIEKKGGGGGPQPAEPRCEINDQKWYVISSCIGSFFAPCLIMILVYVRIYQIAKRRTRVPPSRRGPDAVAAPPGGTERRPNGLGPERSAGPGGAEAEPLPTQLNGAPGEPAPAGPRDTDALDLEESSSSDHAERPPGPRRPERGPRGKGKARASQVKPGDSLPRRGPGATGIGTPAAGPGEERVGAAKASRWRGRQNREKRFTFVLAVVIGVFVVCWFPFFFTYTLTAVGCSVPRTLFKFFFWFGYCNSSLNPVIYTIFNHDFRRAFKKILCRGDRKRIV
Briefly: In vitro binding affinity towards alpha-2A adrenergic receptor of human clone in radioligand binding assay.

For test [2], the target named is T2, Alpha-1A adrenergic receptor (Oryctolagus cuniculus) (UniProt O02824).
T2 sequence (whole entry): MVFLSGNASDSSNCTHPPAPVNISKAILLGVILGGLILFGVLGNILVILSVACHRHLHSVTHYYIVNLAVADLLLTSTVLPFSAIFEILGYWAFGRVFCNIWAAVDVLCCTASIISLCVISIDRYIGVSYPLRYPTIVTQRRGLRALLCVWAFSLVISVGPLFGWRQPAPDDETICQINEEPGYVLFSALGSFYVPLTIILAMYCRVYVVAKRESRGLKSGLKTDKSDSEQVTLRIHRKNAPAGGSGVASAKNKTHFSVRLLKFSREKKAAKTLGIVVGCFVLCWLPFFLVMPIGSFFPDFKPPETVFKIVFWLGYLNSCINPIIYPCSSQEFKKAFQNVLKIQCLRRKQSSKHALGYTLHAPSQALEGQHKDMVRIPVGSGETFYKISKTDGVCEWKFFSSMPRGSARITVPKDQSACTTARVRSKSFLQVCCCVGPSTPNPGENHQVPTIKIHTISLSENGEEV
Briefly: Efficacy relative to phenylephrine (PE) to constrict tissue containing the alpha-1A adrenergic receptor in rabbit urethra. The test is classed as functional, tissue-based. In a few lines: (§1)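 α1-agonist dose–response curves in isolated tissue: rabbit urethra (α1A), rat spleen (α1B), rat aorta (α1D). Agonist potency and efficacy read from the concentration–response curves.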

The target of test [3] is T3, Alpha-1B adrenergic receptor (Rattus norvegicus) (UniProt P15823).
T3 sequence (whole entry): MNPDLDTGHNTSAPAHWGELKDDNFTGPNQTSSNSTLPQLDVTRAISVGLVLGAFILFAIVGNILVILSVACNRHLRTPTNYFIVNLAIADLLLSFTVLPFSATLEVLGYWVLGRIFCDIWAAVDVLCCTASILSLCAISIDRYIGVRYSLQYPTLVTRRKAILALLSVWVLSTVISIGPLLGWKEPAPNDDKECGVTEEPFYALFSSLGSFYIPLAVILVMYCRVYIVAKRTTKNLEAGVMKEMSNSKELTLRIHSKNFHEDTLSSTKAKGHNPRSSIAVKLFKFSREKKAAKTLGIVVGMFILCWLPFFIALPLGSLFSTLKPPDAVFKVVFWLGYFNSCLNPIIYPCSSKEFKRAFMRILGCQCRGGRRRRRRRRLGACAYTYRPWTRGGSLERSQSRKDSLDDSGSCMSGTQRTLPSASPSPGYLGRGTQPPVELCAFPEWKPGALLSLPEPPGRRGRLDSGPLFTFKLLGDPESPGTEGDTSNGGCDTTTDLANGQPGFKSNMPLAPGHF
Briefly: Functional agonism of the compounds to constrict tissue containing the alpha-1B adrenergic receptor in rat spleen. The test is classed as tissue-based. In a few lines:
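Agonist dose–response curves were run on isolated tissue: rabbit urethra for α1A, rat spleen for α1B, and rat aorta for α1D.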

Test [4] deals with T3, Alpha-1B adrenergic receptor (Rattus norvegicus). Description: Efficacy relative to phenylephrine (PE) constriction of rat spleen containing alpha-1B adrenergic receptor. The format is functional, tissue-based. In a few lines: as §1
In test [5] the test system is Canis familiaris. Briefly: Uroselectivity was determined by measuring effective dose required for 5 mmHg increase of intraurethral pressure (IUP) in vivo in dog. The test is classed as functional, Canis lupus familiaris. In a few lines: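 Dog model recording intraurethral pressure (IUP) and mean arterial pressure (MAP) simultaneously. Increasing iv doses given, maximal effect of each dose taken. Doses giving a 5 mmHg rise in IUP (ED Δ5) or 20 mmHg rise in MAP (ED Δ20) were calculated, in nmol/kg ± SEM, n ≥ 4 (2 or 3 where footnoted).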

Test [6] in a line: Selectivity is ratio of efficacy of alpha-2A to that of alpha1A adrenoceptor. The format is functional.
Test [7] is described as follows: Relative affinities for alpha-2a and alpha-1A receptors.
Test [8] concerns the target T4, Alpha-2B adrenergic receptor (Rattus norvegicus, UniProt P19328).
T4 sequence (P19328 whole entry): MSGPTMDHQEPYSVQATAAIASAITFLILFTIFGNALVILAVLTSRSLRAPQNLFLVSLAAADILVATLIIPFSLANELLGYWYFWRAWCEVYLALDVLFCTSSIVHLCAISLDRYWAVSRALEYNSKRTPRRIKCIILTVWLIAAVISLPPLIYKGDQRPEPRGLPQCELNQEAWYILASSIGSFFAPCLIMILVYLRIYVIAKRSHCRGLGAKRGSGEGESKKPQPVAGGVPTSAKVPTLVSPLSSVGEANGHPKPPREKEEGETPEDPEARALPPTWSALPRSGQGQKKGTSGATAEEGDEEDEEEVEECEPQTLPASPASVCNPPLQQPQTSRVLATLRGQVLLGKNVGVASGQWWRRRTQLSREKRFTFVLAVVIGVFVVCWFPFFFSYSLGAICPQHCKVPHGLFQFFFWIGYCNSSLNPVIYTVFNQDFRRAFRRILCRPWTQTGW
Description: In vitro binding affinity towards alpha-2B adrenergic receptor of rat neonatal lung in radioligand binding assay.

Test [9] is filed under the species Canis familiaris. Briefly: Ratio of MAP ED delta20 to that of IUP ED delta5.
Test [10] deals with T5, Alpha-2A adrenergic receptor (Rattus norvegicus) (UniProt P22909).
T5 sequence (whole entry): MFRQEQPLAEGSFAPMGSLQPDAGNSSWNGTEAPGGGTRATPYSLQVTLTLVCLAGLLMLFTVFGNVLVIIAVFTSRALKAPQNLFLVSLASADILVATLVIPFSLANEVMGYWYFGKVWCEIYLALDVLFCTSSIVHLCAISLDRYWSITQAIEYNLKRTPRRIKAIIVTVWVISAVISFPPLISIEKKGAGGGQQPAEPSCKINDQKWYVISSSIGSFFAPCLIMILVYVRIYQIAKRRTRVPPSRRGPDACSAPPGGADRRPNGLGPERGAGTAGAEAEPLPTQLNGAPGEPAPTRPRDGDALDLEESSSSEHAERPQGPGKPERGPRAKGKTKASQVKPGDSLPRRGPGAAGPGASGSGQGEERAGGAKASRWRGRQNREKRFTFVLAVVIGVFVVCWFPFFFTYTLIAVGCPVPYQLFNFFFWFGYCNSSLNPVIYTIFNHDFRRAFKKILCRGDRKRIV
Briefly: Efficacy relative to clonidine to constrict tissue containing the alpha-2A adrenergic receptor in rat prostatic vas deferens.

On to `COc1ccc(OC)c(C(O)CN)c1` (stereo unspecified) [DESGLYMIDODRINE], for which the inhibitory constant (Ki) (in general, a measure of affinity in units of concentration, obtained from inhibition or displacement) is 1450 nM in [1] and 1860 nM in test [8]. In addition, the Efficacy is 133% in test [2], 68% in test [4] and 20% in test [10]. Besides, the pD2 in test [3] was found to be 4.07. Moreover, the “ED delta5” value in the test with Canis familiaris [5] was found to be 205 nM/kg. The values for the Selectivity in test [6] and in test [7] were 0.001 and 0.7, respectively. For the same compound, in the test listed under Canis familiaris [9], the Ratio was 1.3.

Regarding `CN(c1cccc2c1CCCC2c1c[nH]cn1)S(C)(=O)=O` (stereo unspecified), the inhibition constant (Ki) was 85.1 nM in test [1] and 912 nM in [8]. The Efficacy stood at 79% in test [2] and 100% in test [10]. In addition, the pD2 in test [3] is 5.65. The Selectivity in [6] worked out at 0.12; in test [7], 0.4. Besides, the Ratio in the test listed under Canis familiaris [9] was 2.5.

As to `CC(N)C(O)c1ccccc1` (stereo unspecified) [PHENYLPROPANOLAMINE], the Ki was 275 nM in test [1] and 263 nM in test [8]. The Efficacy in test [2] turned out to be 68%; in test [4], 34%; in test [10], 85%. The compound further showed a pD2 in test [3] of 3.55. Moreover, the “ED delta5” value in the test with Canis familiaris [5] is 1100 nM/kg. The Selectivity in [6] and in [7] was 0.03 in each case. The Ratio in the test listed under Canis familiaris [9] is recorded as 0.4.

As to `O=S(=O)(CC(F)(F)F)Nc1cccc2c1CCCC2c1c[nH]cn1` (single isomer, unassigned; (+)), the Ki in test [1] is 955 nM; in test [8], more than 10000 nM. Moreover, the Efficacy in test [2] is 52%; in test [10] it was 100%. In the test with Canis familiaris [5], this compound showed an ED delta5 of 156 nM/kg. Moreover, the Selectivity came out at 0.14 in test [6] and 8 in [7]. For the same compound, in the test listed under Canis familiaris [9], the Ratio amounted to 3.

Consider `O=C(Nc1cccc2c1CCCC2c1c[nH]cn1)C(F)(F)F` (stereo unspecified), for which the Ki in test [1] was 309 nM; in test [8], 661 nM. Besides, the Efficacy in [2] amounted to 118%; in test [4] it was 19%; in test [10], 100%. This compound displayed a pD2 in test [3] of 5.47. Besides, the “ED delta5” value in the test on Canis familiaris [5] was 188 nM/kg. Besides, the figures for the Selectivity in test [6] and in [7] were 0.1 and 2, respectively. In addition, in the test filed under Canis familiaris [9], the Ratio is listed as 1.1.
